T cruzi inh – inhibitors of intracellular T. cruzi growth, primary screen, luminescence, NIH3T3 host cells. T. cruzi beta-gal in NIH3T3, 90 h. inhibition, % (test concentration not listed). 300,000 compounds, 1.4% hits. AID 1885, 2009;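 active means mean inhibition across valid replicates above about 55%, limit read from the data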;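 further: signal also drops with host cell toxicity which is not excluded here; 0% = plate median of DMSO wells and 100% = zero luminescence signal; higher percent means less beta-gal luminescence so fewer parasites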
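System: mouse NIH/3T3 fibroblasts infected with β-gal-expressing T. cruzi Tulahuen C4 / Input: NIH/3T3 cells, 5,000 per well / Buffer or medium: Low-serum DMEM with 2% FBS / Probe or stimulus: 5000 reporter trypomastigotes per well / Schedule: ≥90 h infection period, 3 h prior cell attachment / Measured by: GalScreen luminescence, 60 min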
PfHsp90 yeast 2 – growth inhibition of PfHsp90-expressing yeast, primary screen, antimalarial PfHsp90 inhibitor project, S. cerevisiae, BacTiter-Glo luminescence, single point, set 2; 310,000 compounds, 0.32% hits; inhibition, % at 9.4 µM; BacTiter-Glo ATP, 48 h; yeast lacking PDR1 and PDR3 efflux regulators;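 active means every replicate shows inhibition above about 80%, whatever the replicate mean, limit read from the data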;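 further: 0% = DMSO neutral controls and 100% = 20 µM radicicol positive controls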
PvdQ acylase – P. aeruginosa PvdQ acylase inhibitors, primary screen, biochemical, fluorescence, plate reader and imaging, single point; purified PvdQ acylase; PvdQ acylase [Pseudomonas aeruginosa LESB58]; 340,000 compounds, 0.063% hits; AID 488965, 2010; inhibition, % at 10 µM; in the data active means inhibition above about 30%, passing the limit was not always enough;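 further: 0% = vehicle neutral wells and 100% = reference inhibitor wells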
CaV13 FRET inh – Disruptors of the CACNA1D IQ motif to Ca2+-dependent inactivation inhibitor domain association, primary screening, Förster resonance energy transfer in intact living …; inhibition, % at 12.3 µM; AID 743397; HEK cells, CFP/YFP FRET ICDI-IQ, plate reader, 10 min; percent FRET-ratio fall versus neutral wells; 340,000 compounds, 0.098% hits;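 active means mean replicate inhibition of at least 30% and at least 1% of replicates passing that level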;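 further: 0% = median of the neutral control wells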
Glyco luc inh – increase of ERlucT glycosylation luciferase signal, primary screen, N-linked glycosylation inhibitor project, D54 ERlucT cells, luminescence, set 2; AID 588692, 2011; D54 ERlucT glycosylation luciferase reporter, 24 h; percent of 100 nM tunicamycin response; reporter increase, % at 12.5 µM; 360,000 compounds, 0.23% hits;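 active means mean luciferase reporter signal, scaled so untreated is 0 and the glycosylation-blocking control 100, at or above a set limit in every replicate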;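 further: luciferase carries N-glycosylation sites so blocking glycosylation raises the light; 0% = median of neutral control wells and 100% = median of 100 nM tunicamycin wells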
HSF-1 act – HSF-1 activators, primary screen, NIH3T3-HGL cells, MG132 stress, luminescence, single point; NIH3T3-HGL HSF-1 luciferase reporter, 8 h; 100% = twice DMSO control signal; activation, % at 9 µM; 300,000 compounds, 1.7% hits; AID 504408, 2011;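 active means mean replicate activation of at least 50% with a set share of replicates each reaching 50%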;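 further: 0% = median of the neutral control wells and 100% = twice that signal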
An asterisk follows results filed as active; . = not tested or not shown. Shown are actives, neighbours in structure and some others; about 3% of the full set was active somewhere.

SMILES	T cruzi inh	PfHsp90 yeast 2	PvdQ acylase	CaV13 FRET inh	Glyco luc inh	HSF-1 act
COC(=O)c1c(NC(=O)COc2ccc(Cl)cc2)sc2c1CC(C)(C)NC2(C)C	65*	7	6	.	-17	-8
O=C1C2C(c3ccccc3)CC=CC2[C@H](c2cccc([N+](=O)[O-])c2)N1Cc1ccccc1 (stereo not given in full)	56*	-6	-1	-11	-4	8
Cc1cc(C)nc(/N=C(\N)Nc2cccc(OCc3ccccc3)c2)n1	-14	-1	-5	-5	20	-8
OC(c1ccccc1)(c1ccccc1)C1CCN(CCCOc2cccnc2)CC1	.	.	.	-10	.	.
CC(Sc1nc2ccccc2c(=O)n1CC1CCCO1)C(=O)Nc1ccc(S(N)(=O)=O)cc1 (stereo not given)	0	25	-3	-6	-1	56*
COC(=O)c1cnc2c(c(C)nn2C)c1OC	-31	8	-3	-5	2	59*
O=c1oc(Nc2cccc(Cl)c2)nc2ccccc12	-9	-5	-15	4	-1	67*
Cc1ccc(Nc2nc(N)c([N+](=O)[O-])c(N3CCCC(C)C3)n2)cc1C (stereo not given)	9	132*	1	-7	-7	21
CC(C)Cn1cc(-c2cccc3nccn23)cn1	.	.	.	-6	0	.
Cc1cccc(N2CCN(C(=O)Cn3sc4nc(C)cc(C)c4c3=O)CC2C)c1 (stereo not given)	41	167*	0	.	-1	-24
CC(NC(=O)CCCCCN1C(=O)c2ccccc2C1=O)c1ccc2c(c1)CCCC2 (stereo not given)	16	7	9	-8	5	33
Brc1cccc(Nc2nc(-c3cccnc3)cs2)c1	39	-16	2	-5	1	-3
CC(=NNc1cc(C)c2ccccc2n1)c1ccccn1	.	.	.	-12	.	.
COc1ccc(N(C(C)C(=O)N/N=C/c2ccc(OCC(C)C)cc2)S(C)(=O)=O)cc1 (stereo not given)	-1	-9	-1	-6	-3	-3
Cc1cc(NC(=O)NCc2ccco2)ccc1NC(=O)NCc1ccco1	.	.	-6	-5	1	.
Cc1cc(SCC(=O)N/N=C/c2ccccc2C(=O)O)c(C)cc1Br	2	12	23	-3	0	26
O=C(NNc1ncnc2c1cnn2-c1cccc(Cl)c1)c1ccco1	-25	-11	-5	-3	5	64*
COc1ccc(-n2c(-c3cc(-c4ccccc4)sc3N)n[nH]c2=S)cc1	46	0	0	-13	8	15
Cc1ccccc1C(=O)N1CCN(C(=O)C(=O)c2cccc(C(F)(F)F)c2)CC1	.	.	.	-10	.	.
COc1ccc(NC(=O)N2CCCc3ccccc32)cc1	3	-27	-17	-6	-1	2
O=C1/C(=C/c2ccccc2[N+](=O)[O-])COc2ccccc21	5	-29	5	-3	-16	141*
C=CCn1c(=O)c(C#N)cc2c(=O)n3ccccc3nc21	9	18	-24	.	4	.
CCOC(=O)C1=CCN(S(=O)(=O)c2ccc(Cl)cc2)C1c1cccc(Cl)c1 (stereo not given)	.	.	.	-2	.	.
COCCn1nnnc1C(c1ccccn1)N1CCN(c2cc(Cl)ccc2C)CC1 (stereo not given)	-3	-13	-7	-3	1	-8
COc1ccc(CNCC(O)COc2ccc(C(C)(C)c3ccccc3)cc2)cc1 (stereo not given)	43	12	3	-21	-3	194*
COc1ccc(CN(C(=O)c2cc3ccccc3oc2=O)C2CCS(=O)(=O)C2)cc1OC (stereo not given)	-15	-16	7	-4	0	56*
COC(=O)CNC(c1ccccc1)c1cc(Br)ccc1N (stereo not given)	9	-8	-14	-5	0	74*
O=c1c2ccccc2[nH]c(=S)n1CCCN1CCC(Cc2ccccc2)CC1	56*	14	-9	-14	1	-17
Nn1c(Cc2ccccc2F)nnc1SCn1nnc2ccccc2c1=O	3	1	-18	-5	2	11

Compound activity as filed in PubChem.
